{
  "source": "ChEMBL document CHEMBL1932985",
  "about": "“Identification of biaryl sulfone derivatives as antagonists of the histamine H₃ receptor: discovery of (R)-1-(2-(4'-(3-methoxypropylsulfonyl)biphenyl-4-yl)ethyl)-2-methylpyrrolidine (APD916)” (Bioorg Med Chem Lett, 2012)",
  "key": {"[1]": {"experiment": "Oral bioavailability in dog at 3 mg/kg by LC-MS/MS analysis", "format": "ADME, organism-based, Canis lupus familiaris", "settings": "in vivo"}, "[2]": {"experiment": "Clearance in mouse at 3 mg/kg, po by LC-MS/MS analysis", "format": "ADME, organism-based", "parameters": "dose 3 mg/kg, route oral", "settings": "in vivo"}, "[3]": {"experiment": "Clearance in Sprague-Dawley rat at 3 mg/kg, po by LC-MS/MS analysis", "format": "ADME, organism-based", "parameters": "dose 3 mg/kg, route oral", "settings": "in vivo"}, "[4]": {"experiment": "Clearance in monkey at 3 mg/kg, po by LC-MS/MS analysis", "format": "ADME, organism-based, Macaca mulatta", "parameters": "dose 3 mg/kg, route oral", "settings": "rhesus monkey, in vivo"}, "[5]": {"experiment": "Clearance in dog at 3 mg/kg, po by LC-MS/MS analysis", "format": "ADME, organism-based, Canis lupus familiaris", "parameters": "dose 3 mg/kg, route oral", "settings": "in vivo"}, "Mus musculus [6]": {"test_system": "Mus musculus", "experiment": "Hepatic blood flow in mouse at 3 mg/kg, po by LC-MS/MS analysis", "format": "ADME, organism-based, Liver", "parameters": "dose 3 mg/kg, route oral", "settings": "in vivo"}, "Rattus norvegicus [7]": {"test_system": "Rattus norvegicus", "experiment": "Hepatic blood flow in Sprague-Dawley rat at 3 mg/kg, po by LC-MS/MS analysis", "format": "ADME, organism-based, Liver", "parameters": "dose 3 mg/kg, route oral", "settings": "in vivo"}, "Rhesus monkey [8]": {"test_system": "Rhesus monkey", "experiment": "Hepatic blood flow in monkey at 3 mg/kg, po by LC-MS/MS analysis", "format": "ADME, organism-based, Macaca mulatta, Liver", "parameters": "dose 3 mg/kg, route oral", "settings": "in vivo"}, "Canis familiaris [9]": {"test_system": "Canis familiaris", "experiment": "Hepatic blood flow in dog at 3 mg/kg, po by LC-MS/MS analysis", "format": "ADME, organism-based, Canis lupus familiaris, Liver", "parameters": "dose 3 mg/kg, route oral", "settings": "in vivo"}, "Mus musculus [10]": {"test_system": "Mus musculus", "experiment": "Volume of distribution at steady state in mouse at 3 mg/kg, po by LC-MS/MS analysis", "format": "ADME, organism-based", "parameters": "dose 3 mg/kg, route oral", "settings": "in vivo"}, "Rattus norvegicus [11]": {"test_system": "Rattus norvegicus", "experiment": "Volume of distribution at steady state in Sprague-Dawley rat at 3 mg/kg, po by LC-MS/MS analysis", "format": "ADME, organism-based", "parameters": "dose 3 mg/kg, route oral", "settings": "in vivo"}, "Rhesus monkey [12]": {"test_system": "Rhesus monkey", "experiment": "Volume of distribution at steady state in monkey at 3 mg/kg, po by LC-MS/MS analysis", "format": "ADME, organism-based, Macaca mulatta", "parameters": "dose 3 mg/kg, route oral", "settings": "in vivo"}, "Canis familiaris [13]": {"test_system": "Canis familiaris", "experiment": "Volume of distribution at steady state in dog at 3 mg/kg, po by LC-MS/MS analysis", "format": "ADME, organism-based, Canis lupus familiaris", "parameters": "dose 3 mg/kg, route oral", "settings": "in vivo"}, "Histamine H3 receptor [14]": {"target": "T1, Histamine H3 receptor (Homo sapiens, UniProt Q9Y5N1)", "T1 sequence (Q9Y5N1 whole entry)": "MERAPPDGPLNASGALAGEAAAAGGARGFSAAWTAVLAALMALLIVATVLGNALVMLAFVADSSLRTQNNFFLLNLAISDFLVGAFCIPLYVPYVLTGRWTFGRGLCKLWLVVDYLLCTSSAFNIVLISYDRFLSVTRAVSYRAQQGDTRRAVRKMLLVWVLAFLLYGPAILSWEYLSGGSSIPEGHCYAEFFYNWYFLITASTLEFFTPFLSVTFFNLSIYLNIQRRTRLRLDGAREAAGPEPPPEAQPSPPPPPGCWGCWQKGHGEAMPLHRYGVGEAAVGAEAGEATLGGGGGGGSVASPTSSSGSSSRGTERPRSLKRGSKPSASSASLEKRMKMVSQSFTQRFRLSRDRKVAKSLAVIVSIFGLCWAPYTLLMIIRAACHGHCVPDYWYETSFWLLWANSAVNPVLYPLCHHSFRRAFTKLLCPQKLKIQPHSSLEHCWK", "experiment": "Binding affinity to human cloned histamine H3 receptor"}, "Histamine H3 receptor [15]": {"target": "T1, Histamine H3 receptor", "experiment": "Inverse agonist activity at human cloned histamine H3 receptor by [35S]GTPgammaS binding assay", "format": "functional"}, "Cytochrome P450 3A4": {"target": "Cytochrome P450 3A4 (Homo sapiens, UniProt P08684)", "sequence (P08684 whole entry, canonical isoform)": "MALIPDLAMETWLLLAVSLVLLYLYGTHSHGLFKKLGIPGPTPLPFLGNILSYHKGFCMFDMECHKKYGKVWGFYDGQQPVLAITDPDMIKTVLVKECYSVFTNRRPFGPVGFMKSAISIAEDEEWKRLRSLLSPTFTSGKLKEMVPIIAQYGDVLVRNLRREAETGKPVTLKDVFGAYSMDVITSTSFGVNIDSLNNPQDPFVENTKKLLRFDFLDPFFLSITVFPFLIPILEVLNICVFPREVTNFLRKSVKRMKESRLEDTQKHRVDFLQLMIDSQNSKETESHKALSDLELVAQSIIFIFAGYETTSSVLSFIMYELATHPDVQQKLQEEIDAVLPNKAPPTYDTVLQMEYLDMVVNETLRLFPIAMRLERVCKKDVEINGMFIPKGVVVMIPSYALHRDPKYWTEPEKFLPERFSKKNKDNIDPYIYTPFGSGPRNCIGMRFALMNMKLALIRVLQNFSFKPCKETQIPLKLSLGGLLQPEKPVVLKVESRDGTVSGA", "experiment": "Inhibition of CYP3A4", "format": "ADME", "how_it_was_run": "(§1)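 Inhibition tested against five major CYP isoforms; IC50 determined.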"}, "Cytochrome P450 1A2": {"target": "T2, Cytochrome P450 1A2 (Homo sapiens, UniProt P05177)", "T2 sequence (P05177 whole entry)": "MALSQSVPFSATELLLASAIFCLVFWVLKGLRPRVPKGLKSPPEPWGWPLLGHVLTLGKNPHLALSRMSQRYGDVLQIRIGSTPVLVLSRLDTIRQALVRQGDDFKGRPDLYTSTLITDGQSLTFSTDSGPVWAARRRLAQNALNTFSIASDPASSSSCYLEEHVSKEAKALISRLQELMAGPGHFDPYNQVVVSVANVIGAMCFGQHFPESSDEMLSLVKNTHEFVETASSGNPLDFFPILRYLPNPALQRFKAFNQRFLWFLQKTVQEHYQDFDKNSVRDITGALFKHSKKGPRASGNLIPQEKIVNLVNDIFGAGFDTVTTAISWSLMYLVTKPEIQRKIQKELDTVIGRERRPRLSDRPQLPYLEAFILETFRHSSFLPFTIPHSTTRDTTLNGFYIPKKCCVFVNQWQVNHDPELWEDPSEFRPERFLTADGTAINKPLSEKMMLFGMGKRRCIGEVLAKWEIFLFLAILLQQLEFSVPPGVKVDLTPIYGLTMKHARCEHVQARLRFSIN", "experiment": "Inhibition of CYP1A2", "format": "ADME", "how_it_was_run": "as §1"}, "Cytochrome P450 2C9": {"target": "Cytochrome P450 2C9 (Homo sapiens, UniProt P11712)", "sequence (P11712 whole entry)": "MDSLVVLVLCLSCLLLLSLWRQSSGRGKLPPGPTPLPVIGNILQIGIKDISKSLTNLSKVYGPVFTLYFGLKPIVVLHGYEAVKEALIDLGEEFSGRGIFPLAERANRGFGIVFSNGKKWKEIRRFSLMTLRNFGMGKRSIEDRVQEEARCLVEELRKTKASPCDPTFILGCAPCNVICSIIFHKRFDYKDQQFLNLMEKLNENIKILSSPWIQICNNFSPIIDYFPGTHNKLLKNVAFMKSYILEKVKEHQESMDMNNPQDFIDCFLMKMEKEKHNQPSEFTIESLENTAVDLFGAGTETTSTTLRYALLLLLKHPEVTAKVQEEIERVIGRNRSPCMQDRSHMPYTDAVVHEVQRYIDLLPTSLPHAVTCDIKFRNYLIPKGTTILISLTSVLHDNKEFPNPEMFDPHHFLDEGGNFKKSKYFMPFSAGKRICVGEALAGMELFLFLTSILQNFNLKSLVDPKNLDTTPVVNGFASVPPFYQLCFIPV", "experiment": "Inhibition of CYP2C9", "format": "ADME", "how_it_was_run": "as §1"}, "Cytochrome P450 2C19": {"target": "Cytochrome P450 2C19 (Homo sapiens, UniProt P33261)", "sequence (P33261 whole entry)": "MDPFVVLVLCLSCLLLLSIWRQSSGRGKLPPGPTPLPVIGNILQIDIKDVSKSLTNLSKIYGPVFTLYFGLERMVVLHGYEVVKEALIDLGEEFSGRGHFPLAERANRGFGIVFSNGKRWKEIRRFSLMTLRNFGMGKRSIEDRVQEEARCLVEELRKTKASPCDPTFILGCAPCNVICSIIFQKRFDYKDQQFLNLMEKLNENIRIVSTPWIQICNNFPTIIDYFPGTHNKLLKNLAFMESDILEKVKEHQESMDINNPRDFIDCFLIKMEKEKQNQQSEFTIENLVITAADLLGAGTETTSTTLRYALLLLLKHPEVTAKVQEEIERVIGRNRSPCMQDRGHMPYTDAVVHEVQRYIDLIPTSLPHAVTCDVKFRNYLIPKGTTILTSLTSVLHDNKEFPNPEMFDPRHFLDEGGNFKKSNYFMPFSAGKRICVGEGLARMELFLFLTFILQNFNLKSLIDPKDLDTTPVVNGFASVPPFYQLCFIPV", "experiment": "Inhibition of CYP2C19", "format": "ADME", "how_it_was_run": "as §1"}, "Cytochrome P450 2D6": {"target": "Cytochrome P450 2D6 (Homo sapiens, UniProt P10635)", "sequence (P10635 whole entry)": "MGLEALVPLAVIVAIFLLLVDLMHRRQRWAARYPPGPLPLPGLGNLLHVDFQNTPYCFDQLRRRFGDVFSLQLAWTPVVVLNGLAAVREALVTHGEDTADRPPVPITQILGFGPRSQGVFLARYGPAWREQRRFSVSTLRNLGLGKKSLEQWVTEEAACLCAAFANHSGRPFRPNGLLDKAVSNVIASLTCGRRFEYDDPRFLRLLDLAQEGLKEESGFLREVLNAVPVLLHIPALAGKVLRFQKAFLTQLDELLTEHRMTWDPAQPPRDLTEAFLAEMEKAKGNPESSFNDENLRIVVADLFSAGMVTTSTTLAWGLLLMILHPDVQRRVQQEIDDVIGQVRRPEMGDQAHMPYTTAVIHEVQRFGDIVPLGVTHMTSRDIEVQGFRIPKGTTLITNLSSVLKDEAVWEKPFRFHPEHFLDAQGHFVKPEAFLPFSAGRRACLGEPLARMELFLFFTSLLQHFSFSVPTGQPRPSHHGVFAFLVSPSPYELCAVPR", "experiment": "Inhibition of CYP2D6", "format": "ADME", "how_it_was_run": "as §1"}, "Salmonella typhimurium": {"test_system": "Salmonella typhimurium", "experiment": "Mutagenic activity in Salmonella Typhimurium by micro-Ames assay", "format": "toxicity, organism-based", "settings": "salmonella enterica subsp. enterica serovar typhimurium"}, "[16]": {"experiment": "Cmax in Sprague-Dawley rat at 3 mg/kg, po by LC-MS/MS analysis", "format": "ADME, organism-based", "parameters": "dose 3 mg/kg, route oral", "settings": "in vivo", "how_it_was_run": "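Rat PK after IV and PO dosing; plasma Cmax, Tmax, IV half-life and Vss determined; oral bioavailability from AUCpo/AUCiv. Metabolite exposure determined after a 3 mg/kg PO parent dose.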"}, "[17]": {"experiment": "Oral bioavailability in mouse at 3 mg/kg by LC-MS/MS analysis", "format": "ADME, organism-based", "settings": "in vivo"}, "Canis lupus familiaris [18]": {"test_system": "Canis lupus familiaris", "experiment": "Cardiotoxicity in dog assessed as increase in mean arterial blood pressure at 10 to 30 mg/kg, po", "settings": "in vivo"}, "Canis lupus familiaris [19]": {"test_system": "Canis lupus familiaris", "experiment": "Cardiotoxicity in dog assessed as increase in mean arterial blood pressure at 10 to 30 mg/kg, po after 60 mins", "settings": "in vivo, 1 h"}},
  "data": [
    {"smiles": "COCCCS(=O)(=O)c1ccc(-c2ccc(CCN3CCC[C@H]3C)cc2)cc1", "values": [
      {"measurement": "bioavailability", "setting": "[1]", "result": 100, "unit": "%"},
      {"measurement": "CL/F", "setting": "[2]", "result": 72.7, "unit": "mL/min/kg"},
      {"measurement": "CL/F", "setting": "[3]", "result": 74.3, "unit": "mL/min/kg"},
      {"measurement": "CL/F", "setting": "[4]", "result": 6.17, "unit": "mL/min/kg"},
      {"measurement": "CL/F", "setting": "[5]", "result": 13.7, "unit": "mL/min/kg"},
      {"measurement": "QH", "setting": "Mus musculus [6]", "result": 78, "unit": "%"},
      {"measurement": "QH", "setting": "Rattus norvegicus [7]", "result": 106, "unit": "%"},
      {"measurement": "QH", "setting": "Rhesus monkey [8]", "result": 14, "unit": "%"},
      {"measurement": "QH", "setting": "Canis familiaris [9]", "result": 43, "unit": "%"},
      {"measurement": "Vdss", "setting": "Mus musculus [10]", "result": 2.54, "unit": "L/kg"},
      {"measurement": "Vdss", "setting": "Rattus norvegicus [11]", "result": 7.54, "unit": "L/kg"},
      {"measurement": "Vdss", "setting": "Rhesus monkey [12]", "result": 2.16, "unit": "L/kg"},
      {"measurement": "Vdss", "setting": "Canis familiaris [13]", "result": 2.89, "unit": "L/kg"},
      {"measurement": "Ki", "setting": "Histamine H3 receptor [14]", "result": 0.0042, "unit": "µM"},
      {"measurement": "IC50", "setting": "Histamine H3 receptor [15]", "result": 0.0007, "unit": "µM"},
      {"measurement": "IC50", "setting": "Cytochrome P450 3A4", "result": "> 40", "unit": "µM"},
      {"measurement": "IC50", "setting": "Cytochrome P450 1A2", "result": "> 40", "unit": "µM"},
      {"measurement": "IC50", "setting": "Cytochrome P450 2C9", "result": "> 40", "unit": "µM"},
      {"measurement": "IC50", "setting": "Cytochrome P450 2C19", "result": "> 40", "unit": "µM"},
      {"measurement": "IC50", "setting": "Cytochrome P450 2D6", "result": "> 40", "unit": "µM"},
      {"measurement": "Activity", "setting": "Salmonella typhimurium", "result": "Non-toxic"},
      {"measurement": "Cmax", "setting": "[16]", "result": 100, "unit": "ng/mL"},
      {"measurement": "bioavailability", "setting": "[17]", "result": 35.4, "unit": "%"},
      {"measurement": "Activity", "setting": "Canis lupus familiaris [18]", "result": "Toxic"},
      {"measurement": "Activity", "setting": "Canis lupus familiaris [19]", "result": "Non-toxic"}
    ]}
  ]
}
